Measured values pooled from the literature.
Each line is one published result; the experiments were not run side by side. Values after ≈ are worked out from the molar mass of the structure shown.
Read-out: microbial growth

`CCCS(=O)(=O)Oc1ccc(C=NNC(=O)CSc2nc3c(C)cccc3c(=O)n2-c2ccccc2)cc1OC` gave an inhibition zone of 3 mm (Bacillus cereus; well diffusion; 20 µg/mL).
With `O=c1oc2ccccc2c(Nc2ccccc2)c1I` the MIC90 was 10 µg/mL (≈ 27.5 µM) (Salmonella enterica; broth dilution; TYPHIMURIUM).
`N#CC(C#N)=C1SC(C(=O)c2ccc(Nc3cnccn3)cc2)=NN1c1ccc([N+](=O)[O-])cc1` gave an MIC of 12.5 µg/mL (≈ 26.7 µM) (Salmonella enterica; broth dilution; ATCC13076 TYPHIMURIUM).
`CNC(C)C1CCC(N)C(OC2C(N)CC(N)C(OC3OCC(C)(O)C(NC)C3O)C2O)O1` (centres unmarked) gave an MIC of 2 µg/mL (≈ 4.19 µM) (Bacillus cereus; broth dilution).
With `Nc1ccc(S(=O)(=O)Nc2ncccn2)cc1` the MIC was 94 µg/mL (≈ 376 µM) (Salmonella enterica; broth dilution; TYPHIMURIUM).
For `CC1(C)S[C@@H]2[C@H](NC(=O)[C@H](N)c3ccccc3)C(=O)N2[C@H]1C(=O)O`, the MIC was 0.25 µg/mL (≈ 0.715 µM) (Salmonella enterica; broth dilution; ATCC14028; 12 h).
The MIC of `COc1ccc(N2N=C(C(=O)c3ccc(Nc4cnccn4)cc3)SC2=C(C#N)C#N)cc1` is reported as 6.25 µg/mL (≈ 13.8 µM) (Salmonella enterica; broth dilution; ATCC13076 TYPHIMURIUM).
The MIC of `[H]/N=C(/N)N[C@H]1[C@H](O)[C@@H](O)[C@H](O[C@@H]2O[C@@H](C)[C@](O)(C=O)[C@H]2O[C@@H]2O[C@@H](CO)[C@H](O)[C@@H](O)[C@@H]2NC)[C@@H](N/C(N)=N\[H])[C@@H]1O` is reported as 15 µg/mL (≈ 25.8 µM) (Bacillus cereus; broth dilution; ATCC14579).
`COc1ccc(C=NNC(=O)CSc2nc3c(C)cccc3c(=O)n2-c2ccccc2)cc1OS(C)(=O)=O` has an inhibition zone of 2 mm (Bacillus cereus; well diffusion; 20 µg/mL).
For `O=C1/C(=C/c2ccc3ccccc3c2O)NC(=S)N1c1ccccc1`, the MIC was 24 µg/mL (≈ 69.3 µM) (Bacillus cereus; broth dilution; ATCC14579).
With `N#CC(C#N)=C1SC(C(=O)c2ccc(Nc3cnccn3)cc2)=NN1c1ccccc1` the MIC was 100 µg/mL (≈ 236 µM) (Salmonella enterica; broth dilution; ATCC13076 TYPHIMURIUM).
